According to ChEMBL document CHEMBL1147109, “Genetic elements carrying erm(B) in Streptococcus pyogenes and association with tet(M) tetracycline resistance gene” (2007):
Values after ≈ are worked out from the molar mass of the structure shown.

How the values were obtained:
Streptococcus pyogenes [1] = experiment: Antimicrobial activity against Streptococcus pyogenes iMLS-A isolate A expressing tet(M), tndX gene; type: functional
Outline: (§1)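 Broth microdilution MICs per CLSI against clinical S. pyogenes isolates carrying erm(B); S. pneumoniae ATCC 49619 as quality control. For some isolates, tetracycline MICs were also read after induction: colonies from overnight brain heart infusion agar were grown on brain heart infusion agar with or without subinhibitory tetracycline (0.05 μg/ml), harvested within 20 h, then tested.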

Streptococcus pyogenes [2] = experiment: Antimicrobial activity against tetracycline-susceptible Streptococcus pyogenes iMLS-A isolate expressing erm(B); type: functional; outline: as §1
Streptococcus pyogenes [3] = experiment: Antimicrobial activity against tetracyclin-resistant Streptococcus pyogenes cMLS isolate expressing erm(B); type: functional
Outline: (§2)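 Broth microdilution MICs run to CLSI recommendations on clinical erm(B)-carrying S. pyogenes isolates, with S. pneumoniae ATCC 49619 as quality control. In some isolates, tetracycline MICs were also measured on cells grown for no longer than 20 h on brain heart infusion agar, with or without subinhibitory tetracycline (0.05 μg/ml).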

Streptococcus pyogenes [4] = experiment: Antimicrobial activity against tetracycline-susceptible Streptococcus pyogenes cMLS isolate expressing erm(B); type: functional; outline: as §1
Streptococcus pyogenes [5] = experiment: Antimicrobial activity against Streptococcus pyogenes cMLS isolate B expressing tet(M), int, Xis gene; type: functional; outline: as §2
Streptococcus pyogenes [6] = experiment: Antimicrobial activity against tetracycline-susceptible Streptococcus pyogenes cMLS isolate D expressing tet(M), Xis, tnpA, tnpR gene; type: functional; outline: as §1
Streptococcus pyogenes [7] = experiment: Antimicrobial activity against tetracycline-susceptible Streptococcus pyogenes cMLS isolate E expressing tet(M), tndX gene; type: functional; outline: as §1
Streptococcus pyogenes [8] = experiment: Antimicrobial activity against tetracycline-susceptible Streptococcus pyogenes cMLS isolate F; type: functional; outline: as §1
Streptococcus pyogenes [9] = experiment: Antimicrobial activity against tetracycline-susceptible Streptococcus pyogenes cMLS isolate G expressing tnpA, tnpR gene; type: functional; outline: as §1
Streptococcus pyogenes [10] = experiment: Antimicrobial activity against erythromycin-resistant Streptococcus pyogenes A-3 transconjugated with erm(B) and tet(M) genes; type: functional
Outline: (§3)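 Transconjugants came from membrane-filter mating of the donor strain into recipient S. pyogenes 12RF (rifampin- and fusidic acid-resistant), done at least three times, and were confirmed by PCR to carry erm(B) and tet(M). MICs were then determined by broth microdilution to CLSI recommendations, with S. pneumoniae ATCC 49619 as quality control.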

Streptococcus pyogenes [11] = experiment: Antimicrobial activity against erythromycin-resistant Streptococcus pyogenes B-83 transconjugated with erm(B) and tet(M) genes; type: functional; outline: as §3
Streptococcus pyogenes [12] = experiment: Antimicrobial activity against erythromycin-resistant Streptococcus pyogenes C-105 transconjugated with erm(B) and tet(M) genes; type: functional; outline: as §3
Streptococcus pyogenes [13] = experiment: Antimicrobial activity against tetracyclin-resistant Streptococcus pyogenes C-105 transconjugated with erm(B) and tet(M) genes; type: functional; outline: as §3
Streptococcus pyogenes [14] = experiment: Antimicrobial activity against erythromycin-resistant Streptococcus pyogenes D-112 transconjugated with erm(B) and tet(M) genes; type: functional; outline: as §3
Streptococcus pyogenes [15] = experiment: Antimicrobial activity against erythromycin-resistant Streptococcus pyogenes E-115 transconjugated with erm(B) and tet(M) genes; type: functional; outline: as §3
Streptococcus pyogenes [16] = experiment: Antimicrobial activity against tetracycline-resistant Streptococcus pyogenes cMLS isolate C expressing tet(M), Xis, tnpA, tnpR gene

SMILES | MIC (Streptococcus pyogenes [1]) [mg/L] | MIC (Streptococcus pyogenes [2]) [mg/L] | MIC (Streptococcus pyogenes [3]) [mg/L] | MIC (Streptococcus pyogenes [4]) [mg/L] | MIC (Streptococcus pyogenes [5]) [mg/L] | MIC (Streptococcus pyogenes [6]) [mg/L] | MIC (Streptococcus pyogenes [7]) [mg/L] | MIC (Streptococcus pyogenes [8]) [mg/L] | MIC (Streptococcus pyogenes [9]) [mg/L] | MIC (Streptococcus pyogenes [10]) [mg/L] | MIC (Streptococcus pyogenes [11]) [mg/L] | MIC (Streptococcus pyogenes [12]) [mg/L] | MIC (Streptococcus pyogenes [13]) [mg/L] | MIC (Streptococcus pyogenes [14]) [mg/L] | MIC (Streptococcus pyogenes [15]) [mg/L] | MIC (Streptococcus pyogenes [16]) [mg/L]
CN(C)[C@@H]1C(O)=C(C(N)=O)C(=O)[C@@]2(O)C(O)=C3C(=O)c4c(O)cccc4[C@@](C)(O)[C@H]3C[C@@H]12 [TETRACYCLINE] | 0.125 (≈ 0.281 µM) | ≤ 0.125 | 32 (≈ 72 µM) | ≤ 0.125 | 32 (≈ 72 µM) | 0.125 (≈ 0.281 µM) | 0.125 (≈ 0.281 µM) | 0.125 (≈ 0.281 µM) | 0.125 (≈ 0.281 µM) | 0.25 (≈ 0.563 µM) | 32 (≈ 72 µM) | 32 (≈ 72 µM) | 32 (≈ 72 µM) | 0.25 (≈ 0.563 µM) | 0.25 (≈ 0.563 µM) | 32 (≈ 72 µM)
CC[C@H]1OC(=O)[C@H](C)[C@@H](O[C@H]2C[C@@](C)(OC)[C@@H](O)[C@H](C)O2)[C@H](C)[C@@H](O[C@@H]2O[C@H](C)C[C@H](N(C)C)[C@H]2O)[C@](C)(O)C[C@@H](C)C(=O)[C@H](C)[C@@H](O)[C@]1(C)O [ERYTHROMYCIN] |  |  |  |  |  |  |  |  |  | > 128 | > 128 | > 128 | > 128 | > 128 | > 128 | 
